What was measured:
eIF2 = eIF2 (Homo sapiens, UniProt P41091); assay: GDP unloading assay, displacement of Bodipy-GDP; assay type: binding; conditions: 1000-fold excess of unlabelled GDP; exchange catalysed by eIF2B
eIF2B(αβγδε)2 [1] = biological target: eIF2B(αβγδε)2 (Homo sapiens, UniProt P49770+Q9UI10, Q9UI10:L179A); assay: GEF assay, unloading of Bodipy-GDP from eIF2; assay type: biochemical; conditions: assembled eIF2B(βγδε) and eIF2B(α2); activator
Summary of the method: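 Human eIF2B subunits were co-expressed in E. coli from three plasmids, and the βγδε (δL179A) and α2 subcomplexes were purified separately and combined. The substrate was non-phosphorylated human eIF2 from gcn2Δ S. cerevisiae, loaded with Bodipy-GDP. A 1000-fold excess of unlabeled GDP was added as a chase, and the fluorescence decrease was followed with and without test compound. kobs came from a single-exponential fit.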

eIF2B(αβγδε)2 [2] = biological target: eIF2B(αβγδε)2 (Homo sapiens, UniProt P49770+Q9UI10, P49770:H188A); assay: decamer stability, sucrose gradient velocity sedimentation; assay type: binding; conditions: 500 nM ISRIB, 400 mM salt
Chain of eIF2B(αβγδε)2 (Homo sapiens, UniProt P49770+Q9UI10, P49770:H188A) (P49770 whole entry H188A): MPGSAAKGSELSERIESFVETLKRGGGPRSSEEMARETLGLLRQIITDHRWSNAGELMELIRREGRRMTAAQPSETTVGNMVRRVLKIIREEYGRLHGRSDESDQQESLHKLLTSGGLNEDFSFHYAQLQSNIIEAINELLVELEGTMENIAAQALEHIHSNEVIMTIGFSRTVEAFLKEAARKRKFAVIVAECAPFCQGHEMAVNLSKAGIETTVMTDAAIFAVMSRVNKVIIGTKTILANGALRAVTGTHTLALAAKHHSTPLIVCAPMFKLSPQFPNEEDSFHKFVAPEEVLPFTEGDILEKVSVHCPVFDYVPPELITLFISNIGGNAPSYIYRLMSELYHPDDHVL
Chain of eIF2B(αβγδε)2 (Homo sapiens, UniProt P49770+Q9UI10, P49770:H188A) (Q9UI10 whole entry): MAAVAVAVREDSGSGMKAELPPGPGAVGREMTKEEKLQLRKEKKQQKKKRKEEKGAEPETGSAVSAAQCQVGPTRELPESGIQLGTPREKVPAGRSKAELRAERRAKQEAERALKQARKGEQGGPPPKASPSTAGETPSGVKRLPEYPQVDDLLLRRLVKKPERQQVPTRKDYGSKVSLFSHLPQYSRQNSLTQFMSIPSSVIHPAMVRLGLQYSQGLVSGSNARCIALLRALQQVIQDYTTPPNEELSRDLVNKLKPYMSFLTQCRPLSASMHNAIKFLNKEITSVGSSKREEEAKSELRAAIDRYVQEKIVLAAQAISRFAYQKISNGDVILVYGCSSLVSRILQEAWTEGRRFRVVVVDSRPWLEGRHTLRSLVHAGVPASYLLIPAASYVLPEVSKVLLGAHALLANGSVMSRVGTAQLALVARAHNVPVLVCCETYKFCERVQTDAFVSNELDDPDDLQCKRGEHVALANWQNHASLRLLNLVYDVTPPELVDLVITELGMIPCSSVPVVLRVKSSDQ
Chain of eIF2B(αβγδε)2 (Homo sapiens, UniProt P49770+Q9UI10, P49770:H188A) (Q14232 whole entry partner): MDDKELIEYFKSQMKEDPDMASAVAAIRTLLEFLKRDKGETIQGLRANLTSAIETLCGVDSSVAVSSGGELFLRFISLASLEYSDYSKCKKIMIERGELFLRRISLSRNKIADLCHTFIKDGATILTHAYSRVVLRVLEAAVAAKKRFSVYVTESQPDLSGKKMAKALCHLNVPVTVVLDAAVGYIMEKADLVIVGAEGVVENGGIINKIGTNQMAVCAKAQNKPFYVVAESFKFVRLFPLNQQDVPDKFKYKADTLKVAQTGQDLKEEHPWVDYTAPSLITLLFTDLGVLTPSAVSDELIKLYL
Chain of eIF2B(αβγδε)2 (Homo sapiens, UniProt P49770+Q9UI10, P49770:H188A) (Q9NR50 whole entry partner): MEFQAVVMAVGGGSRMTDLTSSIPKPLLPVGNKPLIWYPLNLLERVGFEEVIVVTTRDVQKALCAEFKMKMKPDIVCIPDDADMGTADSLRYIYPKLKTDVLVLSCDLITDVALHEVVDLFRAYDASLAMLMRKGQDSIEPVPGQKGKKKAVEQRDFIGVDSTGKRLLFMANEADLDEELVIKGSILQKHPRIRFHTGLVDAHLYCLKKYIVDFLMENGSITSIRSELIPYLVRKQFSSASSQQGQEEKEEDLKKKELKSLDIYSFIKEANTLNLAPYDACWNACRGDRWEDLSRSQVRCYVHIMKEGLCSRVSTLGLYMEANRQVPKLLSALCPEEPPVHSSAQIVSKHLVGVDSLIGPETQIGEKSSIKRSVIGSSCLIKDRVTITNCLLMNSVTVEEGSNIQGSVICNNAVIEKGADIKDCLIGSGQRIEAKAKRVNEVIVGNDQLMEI
Chain of eIF2B(αβγδε)2 (Homo sapiens, UniProt P49770+Q9UI10, P49770:H188A) (Q13144 2-721 partner): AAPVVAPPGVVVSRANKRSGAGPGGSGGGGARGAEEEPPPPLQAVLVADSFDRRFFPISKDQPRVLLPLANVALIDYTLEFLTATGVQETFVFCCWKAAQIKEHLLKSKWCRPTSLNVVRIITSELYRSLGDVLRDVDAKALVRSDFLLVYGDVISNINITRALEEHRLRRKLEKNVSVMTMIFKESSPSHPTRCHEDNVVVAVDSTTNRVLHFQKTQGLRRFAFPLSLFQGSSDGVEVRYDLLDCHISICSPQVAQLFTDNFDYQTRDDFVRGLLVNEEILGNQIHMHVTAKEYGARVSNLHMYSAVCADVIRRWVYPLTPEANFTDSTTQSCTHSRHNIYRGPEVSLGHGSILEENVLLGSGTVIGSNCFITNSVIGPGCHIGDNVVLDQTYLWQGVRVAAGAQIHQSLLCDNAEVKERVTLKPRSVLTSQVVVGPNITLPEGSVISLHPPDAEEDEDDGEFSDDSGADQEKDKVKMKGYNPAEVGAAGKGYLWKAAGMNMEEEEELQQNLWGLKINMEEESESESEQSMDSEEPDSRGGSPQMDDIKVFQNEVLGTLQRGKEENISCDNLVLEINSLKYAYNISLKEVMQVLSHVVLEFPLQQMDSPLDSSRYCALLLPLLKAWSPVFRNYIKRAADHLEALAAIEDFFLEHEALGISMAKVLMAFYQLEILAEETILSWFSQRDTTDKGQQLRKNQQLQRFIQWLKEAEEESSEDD

Chain of eIF2 (P41091 2-472): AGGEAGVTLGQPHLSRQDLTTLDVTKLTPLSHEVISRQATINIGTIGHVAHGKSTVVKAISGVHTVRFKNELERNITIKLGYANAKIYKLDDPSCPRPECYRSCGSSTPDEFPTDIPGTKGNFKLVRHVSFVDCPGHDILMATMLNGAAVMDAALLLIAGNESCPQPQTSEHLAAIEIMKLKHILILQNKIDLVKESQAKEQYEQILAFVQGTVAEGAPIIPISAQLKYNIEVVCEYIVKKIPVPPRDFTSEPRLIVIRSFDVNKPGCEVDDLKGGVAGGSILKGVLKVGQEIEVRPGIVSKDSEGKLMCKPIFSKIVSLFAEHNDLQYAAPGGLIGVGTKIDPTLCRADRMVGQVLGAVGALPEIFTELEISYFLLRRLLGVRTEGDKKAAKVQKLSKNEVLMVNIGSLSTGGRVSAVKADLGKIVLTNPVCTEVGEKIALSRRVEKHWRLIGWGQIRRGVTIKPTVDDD
Chain of eIF2 (P05198 whole entry partner): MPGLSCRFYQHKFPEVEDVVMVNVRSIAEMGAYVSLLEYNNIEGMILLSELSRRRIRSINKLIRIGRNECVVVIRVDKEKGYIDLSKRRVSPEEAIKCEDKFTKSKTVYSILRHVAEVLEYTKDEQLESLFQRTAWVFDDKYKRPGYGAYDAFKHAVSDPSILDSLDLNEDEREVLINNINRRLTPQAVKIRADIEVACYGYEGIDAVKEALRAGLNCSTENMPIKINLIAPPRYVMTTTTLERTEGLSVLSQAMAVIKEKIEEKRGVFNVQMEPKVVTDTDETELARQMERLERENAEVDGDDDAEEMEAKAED
Chain of eIF2 (P20042 2-333 partner): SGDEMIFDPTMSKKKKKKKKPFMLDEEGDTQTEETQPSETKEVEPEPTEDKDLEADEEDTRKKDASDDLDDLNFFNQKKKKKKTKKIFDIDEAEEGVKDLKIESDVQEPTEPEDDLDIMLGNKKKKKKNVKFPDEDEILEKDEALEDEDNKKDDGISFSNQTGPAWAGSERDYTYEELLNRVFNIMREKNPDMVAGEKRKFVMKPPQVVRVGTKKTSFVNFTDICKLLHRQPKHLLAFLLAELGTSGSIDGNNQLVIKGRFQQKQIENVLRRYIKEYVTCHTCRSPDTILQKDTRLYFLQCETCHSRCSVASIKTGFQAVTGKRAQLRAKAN
Chain of eIF2B(αβγδε)2 (Homo sapiens, UniProt P49770+Q9UI10, Q9UI10:L179A) (P49770 whole entry): as the sequence (P49770 whole entry H188A) above, with A188H counted along it
Chain of eIF2B(αβγδε)2 (Homo sapiens, UniProt P49770+Q9UI10, Q9UI10:L179A) (Q9UI10 whole entry L179A): as the sequence (Q9UI10 whole entry) above, with L179A counted along it
Chain of eIF2B(αβγδε)2 (Homo sapiens, UniProt P49770+Q9UI10, Q9UI10:L179A) (Q14232 whole entry partner): as the sequence (Q14232 whole entry partner) above
Chain of eIF2B(αβγδε)2 (Homo sapiens, UniProt P49770+Q9UI10, Q9UI10:L179A) (Q9NR50 whole entry partner): as the sequence (Q9NR50 whole entry partner) above
Chain of eIF2B(αβγδε)2 (Homo sapiens, UniProt P49770+Q9UI10, Q9UI10:L179A) (Q13144 2-721 partner): as the sequence (Q13144 2-721 partner) above

Nc1nc2c(ncn2[C@@H]2O[C@H](COP(=O)(O)OP(=O)(O)O)[C@@H](O)[C@H]2O)c(=O)[nH]1 [GDP]
GDP unloading assay, displacement of Bodipy-GDP (eIF2): we added fluorescent Bodipy-GDP to GDP-bound eIF2

C[C@@H](Oc1ccc(Cl)cc1)C(=O)N[C@H]1CC[C@H](NC(=O)[C@@H](C)Oc2ccc(Cl)cc2)CC1 [ISRIB-A19(R,R)]
fold activation of GEF activity (kobs) (eIF2B(αβγδε)2 [1]): ~ 3 fold

O=C(COc1ccc(Cl)cc1)N[C@H]1CC[C@H](NC(=O)COc2ccc(Cl)cc2)CC1 [ISRIB]
decamer stabilization (inactive: none seen) (eIF2B(αβγδε)2 [2]): ISRIB did not stabilize eIF2B(βH188A) decamers

From publication PMC6120582 (Science (New York, N.Y.), 2018)
